Assay results from the EternaBench riboswitch data.

System: MS2 coat protein
Assay: apparent Kd, MS2 coat protein; higher = weaker binding; RNA-MaP array; FMN 200 µM where present
Procedure, shortened: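 On Illumina sequencing-chip clusters, designs were transcribed by stalled E. coli RNA polymerase and titrated with SNAP-549-labelled MS2 coat protein (0.7 or 1.5 nM, doubling to 3 µM), without and then with constant ligand, in 100 mM Tris-HCl pH 7.5, 80 mM KCl, 4 mM MgCl2, BSA, DTT, yeast tRNA and Tween-20. Apparent Kd is the median of filtered per-cluster curve fits to green signal normalised to red-channel RNA signal and control-cluster median Fmax.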

[1] = designed as: ON switch for flavin mononucleotide, no ligand
[2] = ligand present: flavin mononucleotide, designed as: ON switch for flavin mononucleotide
[3] = designed as: OFF switch for flavin mononucleotide, no ligand
[4] = ligand present: flavin mononucleotide, designed as: OFF switch for flavin mononucleotide

| Sequence | apparent Kd [1] | apparent Kd [2] | apparent Kd [3] | apparent Kd [4] |
| --- | --- | --- | --- | --- |
| GGGUGGGUACAGAAGGGAGUGAUGGGUUUUUGGUUUGACAUGAGGAUCACCCAUGUUUAUCUGGUUCAGGAUAUGUAGUGGUGG | 149 nM | 97.3 nM | – | – |
| UGACACUUGAGGGUCUCCCUUGACAUGAGGAUCACCCAUGUGCAGGAUAUACGUGUGAUGGUAUAGUAGAAGGGCACUCUAUGU | – | – | 27.7 nM | 35.6 nM |
| UUGGACGUCGUAGGUUAUGUAGGAUAUUCCUACAUGAGGAUCACCCAUGUUGACAUGGAAGAAGGACAGAAGGACGAUGUCCAU | 205 nM | 3.92 nM | – | – |
| UGGGUAAAUGUAGGAUAUCUAUAUUAAUAAUAUGGAGAAGGACAUGAGGAUCACCCAUGUACAGGGAAUUACCCAUUUCCUCUC | – | – | 275 nM | 556 nM |
| GUCGAUGUAGGAUAUUUCCACCCGCACAUGAGGAUCACCCAUGUGACCUUUUUCCGCUGGAAAGAAGGACGCGACA | – | – | 19.8 nM | 28.4 nM |
| CUGACGAUGUAAGGAUAUGCUGAGGAUAACUCAGCAGAAGGUACAUGAGGAUCACCCAUGUAACGUCAGAAUAAUAAUAAUAAU | – | – | 12.6 nM | 23.1 nM |
| AACAGUAUAGGAUAUACAUGAGGAUCACCCAUGUGAGAAUUACGUGGCGUACCACGAAGUAGAAGGAUACUGGA | – | – | 38.6 nM | 168 nM |
| AGGAUUAAAGGGAAUAACAUGAGGAUCACCCAUGUAUGGGAGAGAAGGCAUAUCGGAGGACGAUAUGAGGAUAUUUAAAAUUUA | 121 nM | 38.3 nM | – | – |
| GCGGUCAACGUAGGAUAUCUUCAGCCACAGCACAUUGCUGUACAUGAGGAUCACCCAUGUCCUGGAGAGAAGGACGGACGGCAG | 179 nM | 35.3 nM | – | – |
| AAUUAAUUAAUACAUGAGGAUCACCCAUGUAAUUAUUAGAUCAAGGAUAUCAGCUCGAUUAGAGCUGAGAAGGUGAUCACAUGU | 412 nM | 102 nM | – | – |
| CACAUGUGAGGAUAUGUACGAGGCCCGGACGGGUCUCGCAGGCAGAAGGCACAUGAGGAUCACCCAUGUGACCG | – | – | 23.9 nM | 66.7 nM |
| CUUCAGUCAGGAUAUGUUAAUCUCACCACUCGGCGAGCCGGACAGAAGGGACAUGAGGAUCACCCAUGUUAAAA | – | – | 39.1 nM | 23.4 nM |
| AGCUGUGGCCGAGGAUAUCUAUCCAAUAAAACCGAAAUAUAAUCGGACAUGAGGAUCACCCAUGUAGAGAAGGCGGUCUCAGCA | – | – | 22.4 nM | 30.5 nM |
| CAAACGUGAGGAUAUACAUGAGGAUCACCCAUGUGUUCCUCUAAACUGAAGAAGUAAUGUAGAAGGCACGUUUG | – | – | 43.1 nM | 19.4 nM |
| AACAAGUUAGGAUAUGCUGCUCGUCACAAAAGUGAUGAGUAGCAGAAGGAACAUGAGGAUCACCCAUGUAAAGA | – | – | 29.3 nM | 23.7 nM |
| ACAUGCAUAGCGAUAUGAUCGAGAGAUCAUGUCGCUAAAUUUAGAAGGACAUGAGGAUCACCCAUGUAGGAUAUGGGAGCAUGG | 42.8 nM | 10.3 nM | – | – |
| AGGAAGUGAGGAUAUGCAGUGGCCUGUAGACGCAAGCACUUGUAGAAGGCACAUGAGGAUCACCCAUGUUUAAA | – | – | 35.8 nM | 34.2 nM |
| GUAGCAUACCGAGGAUAUUCAGGGCGUGGGUAAACAUGAGGAUCACCCAUGUGGCGAAAGCCUAGGGAGAAGGCGGAAUGCUAC | 151 nM | 130 nM | – | – |
| GUGCUACAGCGGCGCACGAGACAUGAGGAUCACCCAUGUGACAGAAGGGACUUGUUAAAGGUAGGUCAGGAUAUGUCUUAAAAG | 291 nM | 81.4 nM | – | – |
| GUGAAACAUGAGGAUCACCCAUGUGAGGAUAUGUUUUAGUACUGCUGACAGUACAUCUAUAGAAGGCACAAAGG | – | – | 26.8 nM | 29.9 nM |
| AACGGGUGGGUAGGAUAUGGCCAUGUCUCAUUGCUAGAAGGACCAGCUGCUACAUGAGGAUCACCCAUGUCGUAGUGCACCCAG | 105 nM | 15.6 nM | – | – |

| Sequence | apparent Kd [1] | apparent Kd [2] | apparent Kd [3] | apparent Kd [4] |
| --- | --- | --- | --- | --- |
| UUAUGGAUCACAGGAUAUCCAAGGGCGCGUCUGGCGCGCUCACAUGAGGAUCACCCAUGUCGAGUGGAGAAGGGUGGUUGACGG | 466 nM | 68.3 nM | – | – |
| GAUUAACAUGAGGAUCACCCAUGUGUGAAUAUGGGAGGAUAUACGUGGACCGUAGUCCGCGUAGAAGGCCUAAUUG | 279 nM | 46.1 nM | – | – |
| UGGUCGGAGACAGGAUAUGUGACUGCAUAGUGCACAGAAGGGUCUACAUGAGGAUCACCCAUGUCACCGAACACCAAACAACAA | 412 nM | 41.2 nM | – | – |
| GCGAUUGCGUAGAAGGUACUAUAAAAUACACUGUAAGGAUAUACAAACAUGAGGAUCACCCAUGUAAAUGGAAUUUGCAAUCGC | 7.8 nM | 6.43 nM | – | – |
| UCCUGAUCGAGAGGUAGGAGUGGUAGAAGGCGACCGGUGCCAGAUGACAUGAGGAUCACCCAUGUCGAGGAUAUACCACAGAAU | – | – | 7.03 nM | 12.3 nM |
| UUGAAGUCAUCAGGAUAUAGUAUAAAAGACAUAUAUUUUUUCAAACAUGAGGAUCACCCAUGUCGCUAGAAGGGAUUAUAGAUU | – | – | 47.3 nM | 41.3 nM |
| GGUGGACAUGAGGAUCACCCAUGUGAGGAUAUCGGCCGGUUCGUGGUGGCUGGCUUCUCGAGAAGGCGCAUAGU | – | – | 55.8 nM | 65.7 nM |
| UGGUACAUGGGAGGAUAUCCUCAAGAGACAUGAGGAUCACCCAUGUAUUAUAUGCCUCAUGGCAUGGAGAAGGCCCAUGUACCU | 179 nM | 153 nM | – | – |
| UUUAUUUAGGCAGGAUAUACAUGUAUAUAUAUUUCUUUAUAUAUUAUUACAUGAGGAUCACCCAUGUAGAAGGGCCUUAUUAUA | – | – | 69.3 nM | 88.9 nM |
| AAUAACAGAGGAUAUACUAUUUUAUGUGUUUGUUGUUUUGAACAUGAGGAUCACCCAUGUAGAAGGCUGAGUAA | – | – | 27.9 nM | 30.3 nM |
| AUUGAGUGAGGAUAUCCCGCUGCCGUGCGACCAUGGAGCUGGGAGAAGGCACAUGAGGAUCACCCAUGUGAGUU | – | – | 19.3 nM | 45 nM |
| AAGAAGUCAGGAUAUCGUUAAUUUAGUUGUUUGUAUUAGUUCGAGAAGGGACAUGAGGAUCACCCAUGUAAGAA | – | – | 35.2 nM | 42.7 nM |
| GGGCUCGGUGUGAGGAUAUCGGGCUCUAAAGGGCUCGAGAAGGCACAUGAGGAUCACCCAUGUAAGUCGGGCUC | – | – | 14.8 nM | 15 nM |
| GCUGUCGCAUGAGGAUAUGGUCAGGUUUCCUGACCAGAAGGCAUGUCGAUAGACAUGAGGAUCACCCAUGUAGUAAAGACAGCA | 855 nM | 66.1 nM | – | – |
| GUGUACAGAGGAUAUACAUAAGCUAGGAAACUAGCAACCUCACAUGAGGAUCACCCAUGUAGAAGGCUGUACAC | – | – | 189 nM | 59.6 nM |
| AACGGUGGGUAGGAUAUCCGGUUCUAGUUGCCAGGAGAAGGGCCCACAUGAGGAUCACCCAUGUGGGUGGGCUC | – | – | 47.7 nM | 26.1 nM |
| CUGCUAAUAGGAUAUGCUAGGGAGGCUUCACGUUAGCAGGAACAUGAGGAUCACCCAUGUAGAAGGAUUGUAGA | – | – | 30.2 nM | 21.2 nM |
| AAUCCACAUGAGGAUCACCCAUGUCAGGAUAUGAACGGUCUGGCACCGUGGGUUCCUGUUGACCGUCAGAAGGGACAAGGGCCC | – | – | 5.69 nM | 7.72 nM |
| CCAGGCUGUGUGAGGAUAUGCUGGUCCUUGGAUCAGCAGAAGGCACAUGAGGAUCACCCAUGUGAAGAGCUUGG | – | – | 16.4 nM | 65 nM |
| GCGUGACAUGAGGAUCACCCAUGUGAGGAUAUCUGGACACUCUUUAUUUUAGAUGUCCAGAGAAGGCACAUGCU | – | – | 238 nM | 126 nM |
| AGAGAAUACUCAGGAUAUCUUAAUAGAAAGAAUAGAGAAGGGAGACAUGAGGAUCACCCAUGUGAAGUCUUGAGACUACAUGGU | – | – | 291 nM | 442 nM |
